Assay results published in ChEMBL document CHEMBL1212759, “Antifungal activity of colistin against mucorales species in vitro and in a murine model of Rhizopus oryzae pulmonary infection” (Antimicrob Agents Chemother, 2010).
Calls of active or inactive are those of the source. No cut-off for these calls is given here.

Columns and labels:
Mucor circinelloides [1] = test: Antimicrobial activity against Mucor circinelloides isolate 4030 after 24 hrs in RMPI 1640 medium by broth microdilution method; format: functional, organism-based
How it was run: (§1)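 Colistin was serially diluted from 64 to 0.06 μg/ml in RPMI 1640 with glucamine and without bicarbonate. Fresh spores from 48–72 h YAG plates were added at 0.5 × 10^4 to 4 × 10^4 cells/ml. Plates were incubated 24 h at 37°C. MIC was read visually as the lowest concentration giving 100% growth inhibition.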

Mucor circinelloides [2] = test: Antimicrobial activity against Mucor circinelloides isolate 5904 after 24 hrs in RMPI 1640 medium by broth microdilution method; format: functional, organism-based; how it was run: as §1
Rhizopus arrhizus [3] = test: Antimicrobial activity against Rhizopus oryzae isolate 4549 after 24 hrs in RMPI 1640 medium by broth microdilution method; format: functional, organism-based; how it was run: as §1
Rhizopus homothallicus [4] = test: Antimicrobial activity against Rhizopus homothallicus isolate 5790 after 24 hrs in RMPI 1640 medium by broth microdilution method; format: functional; how it was run: as §1
Rhizopus arrhizus [5] = test: Antimicrobial activity against Rhizopus oryzae isolate 5496 after 24 hrs in RMPI 1640 medium by broth microdilution method; format: functional, organism-based; how it was run: as §1
Rhizopus arrhizus [6] = test: Antimicrobial activity against Rhizopus oryzae isolate 6093 after 24 hrs in RMPI 1640 medium by broth microdilution method; format: functional, organism-based
How it was run: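 Broth microdilution in RPMI 1640 with […], without bicarbonate. Colistin was serially diluted 64 to 0.06 μg/ml. Spores came from YAG plates grown 48–72 h at 37°C, were filtered and counted, and were inoculated at 0.5 × 10^4 to 4 × 10^4 cells/ml. Plates were incubated 24 h at 37°C. MIC was read visually as the lowest concentration giving 100% growth inhibition.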

Rhizopus = test: Antimicrobial activity against […] isolate 6254 after 24 hrs in RMPI 1640 medium by broth microdilution method; format: functional, organism-based; how it was run: as §1
[7] = system: Cunninghamella bertholletiae; test: Antimicrobial activity against Cunninghamella bertholletiae isolate 6733 after 24 hrs in yeast nitrogen base complete medium by broth microdilution method; format: functional, organism-based
How it was run: (§2)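 Broth microdilution in YNB complete medium with colistin at 128 to 0.12 μg/ml. Freshly collected spores were inoculated at 0.5 × 10^4 to 4 × 10^4 cells/ml and incubated 24 h at 37°C. MIC was read visually as the lowest concentration with complete (100%) growth inhibition.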

Mucor circinelloides [8] = test: Antimicrobial activity against Mucor circinelloides isolate 4480 after 24 hrs in yeast nitrogen base complete medium by broth microdilution method; format: functional, organism-based; how it was run: as §2
Rhizopus arrhizus [9] = test: Antimicrobial activity against Rhizopus oryzae isolate 4549 after 24 hrs in yeast nitrogen base complete medium by broth microdilution method; format: functional, organism-based; how it was run: as §2
Rhizopus arrhizus [10] = test: Antimicrobial activity against Rhizopus oryzae isolate 3140 after 24 hrs in yeast nitrogen base complete medium by broth microdilution method; format: functional, organism-based; how it was run: as §2
Rhizopus arrhizus [11] = test: Antimicrobial activity against Rhizopus oryzae isolate 5879 after 24 hrs in yeast nitrogen base complete medium by broth microdilution method; format: functional, organism-based
How it was run: (§3)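 Microdilution was done in yeast nitrogen base complete medium, with colistin serially diluted 128 to 0.12 μg/ml. Spores were harvested from YAG plates (48–72 h, 37°C), washed, filtered and counted, then added at 0.5 × 10^4 to 4 × 10^4 cells/ml. After 24 h at 37°C, MIC was taken visually as the lowest concentration with complete growth inhibition.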

Rhizopus homothallicus [12] = test: Antimicrobial activity against Rhizopus homothallicus isolate 5790 after 24 hrs in yeast nitrogen base complete medium by broth microdilution method; format: functional; how it was run: as §2
Rhizopus arrhizus [13] = test: Antimicrobial activity against Rhizopus oryzae isolate 5799 after 24 hrs in yeast nitrogen base complete medium by broth microdilution method; format: functional, organism-based; how it was run: as §3
Rhizopus arrhizus [14] = test: Antimicrobial activity against Rhizopus oryzae isolate 5496 after 24 hrs in yeast nitrogen base complete medium by broth microdilution method; format: functional, organism-based; how it was run: as §2
Rhizopus microsporus = test: Antimicrobial activity against Rhizopus microsporus isolate 6164 after 24 hrs in yeast nitrogen base complete medium by broth microdilution method; format: functional; how it was run: as §2
Rhizopus arrhizus [15] = test: Antimicrobial activity against Rhizopus oryzae isolate 6725 after 24 hrs in yeast nitrogen base complete medium by broth microdilution method; format: functional, organism-based; how it was run: as §3
Rhizopus homothallicus [16] = test: Antimicrobial activity against Rhizopus homothallicus isolate 6360 after 24 hrs in yeast nitrogen base complete medium by broth microdilution method; format: functional; how it was run: as §2
Rhizopus arrhizus [17] = test: Antimicrobial activity against Rhizopus oryzae at 16 ug/disk after 24 hrs by disk diffusion method; format: functional, organism-based
How it was run: (§4)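 Paper disks loaded with 8, 16 or 32 μg colistin were placed on agar plates inoculated with 200 μl of a 10^6 cells/ml R. oryzae spore suspension. After 24 h at 37°C, the diameter of the inhibition zone was measured.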

Rhizopus arrhizus [18] = test: Antimicrobial activity against Rhizopus oryzae at 32 ug/disk after 24 hrs by disk diffusion method; format: functional, organism-based; how it was run: as §4
Rhizopus arrhizus [19] = test: Fungicidal activity against Rhizopus oryzae 5799 after 6 hrs by DiBAC staining; format: functional, organism-based
How it was run: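 Spores were grown to mycelia in RPMI 1640 plus 0.15% Junlon, shaken 18 h at 37°C. Mycelia were pelleted and exposed 6 h at 37°C with shaking to colistin (two levels), amphotericin B 2 μg/ml, or drug-free medium. They were washed in MOPS pH 7, stained with DiBAC 2 μg/ml for 1 h in the dark at ambient temperature, and imaged by fluorescence microscopy with an FITC filter.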

Rhizopus arrhizus [20] = test: Antimicrobial activity against Rhizopus oryzae assessed as reduction in hyphal viability at 8 ug/ml up to 6 hrs by XTT assay; format: functional, organism-based
How it was run: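 R. oryzae mycelia were shaken at 37°C in RPMI 1640 with colistin, amphotericin B or both; drug-free RPMI served as control. At 0, 2, 6 and 24 h, pellets received XTT (1 mg) plus menadione (0.17 mg) in 1 ml PBS for 1 h at 37°C, then OD405 was read. Viability is drug OD405 divided by control OD405; at least three experiments.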

Rhizopus arrhizus [21] = test: Antimicrobial activity against Rhizopus oryzae assessed as plasma membrane disruption-related ATP release at 8 ug/ml after 5 mins by Cell Titer-Glo luminescent assay; format: functional, organism-based
How it was run: (§5)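 Spores at 10^7 cells/ml in RPMI 1640 were germinated about 6 h at 37°C. Germlings were resuspended in RPMI with colistin at 8 or 32 μg/ml, or drug-free, and shaken at 37°C. Supernatants taken at 5, 30, 60 and 90 min were assayed for released ATP by CellTiter-Glo luminescence.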

Rhizopus arrhizus [22] = test: Antimicrobial activity against Rhizopus oryzae assessed as plasma membrane disruption-related ATP release at 32 ug/ml after 5 mins by Cell Titer-Glo luminescent assay; format: functional, organism-based; how it was run: as §5
Rhizopus arrhizus [23] = test: Antimicrobial activity against Rhizopus oryzae assessed as plasma membrane disruption-related ATP release at 32 ug/ml after 30 mins by Cell Titer-Glo luminescent assay; format: functional, organism-based; how it was run: as §5
Rhizopus arrhizus [24] = test: Antimicrobial activity against Rhizopus oryzae assessed as cytoplasmic vacuolar swelling and bleb formation at 32 ug/ml by transmission electron microscopy; format: functional, organism-based

Work on COLISTIN yielded an MFC (Mucor circinelloides [1]) of 64 µg/mL, an MIC (Mucor circinelloides [1]) of 16 µg/mL and an MFC (Mucor circinelloides [2]) of 64 µg/mL. The MIC (Mucor circinelloides [2]) was 16 µg/mL, the MFC (Rhizopus arrhizus [3]) was 64 µg/mL and the MIC (Rhizopus arrhizus [3]) was 32 µg/mL. It also gave an MFC (Rhizopus homothallicus [4]) of 64 µg/mL, an MIC (Rhizopus homothallicus [4]) of 16 µg/mL and an MFC (Rhizopus arrhizus [5]) of 32 µg/mL. It also gave an MIC (Rhizopus arrhizus [5]) of 16 µg/mL, an MFC (Rhizopus arrhizus [6]) of 32 µg/mL and an MIC (Rhizopus arrhizus [6]) of 16 µg/mL. The MFC (Rhizopus) was 32 µg/mL, the MIC (Rhizopus) was 16 µg/mL and the MFC [7] was greater than 128 µg/mL. The MIC [7] was 128 µg/mL, the MFC (Mucor circinelloides [8]) was greater than 128 µg/mL and the MIC (Mucor circinelloides [8]) was 128 µg/mL. It also gave an MFC (Rhizopus arrhizus [9]) greater than 128 µg/mL, an MIC (Rhizopus arrhizus [9]) of 128 µg/mL and an MFC (Rhizopus arrhizus [10]) greater than 128 µg/mL. It also gave an MIC (Rhizopus arrhizus [10]) of 128 µg/mL, an MFC (Rhizopus arrhizus [11]) greater than 128 µg/mL and an MIC (Rhizopus arrhizus [11]) of 128 µg/mL. The MFC (Rhizopus homothallicus [12]) was greater than 128 µg/mL, the MIC (Rhizopus homothallicus [12]) was 128 µg/mL and the MFC (Rhizopus arrhizus [13]) was greater than 128 µg/mL. For the same sequence, the MIC (Rhizopus arrhizus [13]) was 128 µg/mL, the MFC (Rhizopus arrhizus [14]) was greater than 128 µg/mL and the MIC (Rhizopus arrhizus [14]) was 128 µg/mL. The MFC (Rhizopus microsporus) was greater than 128 µg/mL, the MIC (Rhizopus microsporus) was 128 µg/mL and the MFC (Rhizopus arrhizus [15]) was greater than 128 µg/mL. The MIC (Rhizopus arrhizus [15]) was 128 µg/mL, the MFC (Rhizopus homothallicus [16]) was greater than 128 µg/mL and the MIC (Rhizopus homothallicus [16]) was 128 µg/mL. The inhibition zone (IZ) (Rhizopus arrhizus [17]) was 19 mm, the inhibition zone (IZ) (Rhizopus arrhizus [18]) was 21 mm and the Activity (Rhizopus arrhizus [19]) was “Dose-dependent effect”. The inhibition (Rhizopus arrhizus [20]) was 45%, the Activity (Rhizopus arrhizus [21]) was “Active” and the Activity (Rhizopus arrhizus [22]) was “Active”. For the same sequence, the Activity (Rhizopus arrhizus [23]) was “Active” and the Activity (Rhizopus arrhizus [24]) was “Active”.
